# Screening data as filed in PubChem.
# MPTP block – permeability transition pore inhibition. isolated mouse mitochondria, Ca2+ swelling absorbance, 30 min. inhibition, % at 10 µM. 360,000 compounds, 1.4% hits. AID 602449;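 active = inhibition of 50% or more, scaled per plate between neutral and stimulator controls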;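 also: 0% = DMSO wells given calcium and 100% = 1 mM EGTA wells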
# NR3A LBD binder – NR3A (human) ligand-binding domain modulation; NR3A LBD differential scanning fluorimetry, Tm shift; 0% = protein alone, 100% = glycine-bound protein; Tm shift relative to glycine control, % at 25 µM; 340,000 compounds, 2.5% hits;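 active = melting temperature shift of at least 10% of the positive control shift, at one fixed dose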
# SKN-1 block – inhibitors of C. elegans SKN-1; C. elegans VP596 Pgst-4::GFP/RFP ratio, acrylamide-induced, 24 h; inhibition, % at 21.8 µM; 360,000 compounds, 0.49% hits;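 active = interference check ratio from 0.5 to 1.5 plus GFP to RFP signal ratio inhibition reaching or exceeding a fixed threshold, cut at about 30% in these data, passing the limit was not always enough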
# ADAM17 inh – inhibitors of human ADAM17; P78536; recombinant ADAM17, EDANS/DABCYL FRET peptide cleavage; inhibition, % at 6.95 µM; 370,000 compounds, 0.83% hits; AID 720648;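 active = inhibition above the mean of compounds lying between control limits plus 3 SD, set per campaign, cut at about 8.5% in these data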;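 also: 0% = DMSO-only wells as the low control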
# MT1-MMP act inh – MT1-MMP (human) activation inhibition; HT1080 RFP-PRO-GFP cells, GFP/RFP ratio fluorescence, overnight; percent of plate control window, DMSO zero; 360,000 compounds, 0.061% hits; GFP/RFP ratio change, % at 20 µM; P50281;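 active = GFP/RFP ratio change of at least 30% with cell ATP level not reduced by more than half and red fluorescence within 50% of control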
#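 Assay system: RFP-PRO-GFP reporter HT1080 cells; read-out basis: GFP/RFP fluorescence ratio; benchmarks: DMSO wells and RFP-L50D-GFP cells; doses: 20 µM single dose, 1% DMSO; schedule: overnight cell settling, then overnight compound exposure, 37 °C, 5% CO2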
# ADAM10 inh – inhibitors of human ADAM10; O14672; recombinant ADAM10, EDANS/DABCYL FRET peptide cleavage, 3 h; inhibition, % at 7 µM; 370,000 compounds, 0.62% hits; AID 720582;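 active = inhibition above a per-campaign cutoff equal to the mean of compounds falling between control-based bounds plus 3 SD, cut at about 20% in these data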;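 also: 0% = DMSO wells while the 100% control is not disclosed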
# Target sequence (O14672 214-748 limits assumed): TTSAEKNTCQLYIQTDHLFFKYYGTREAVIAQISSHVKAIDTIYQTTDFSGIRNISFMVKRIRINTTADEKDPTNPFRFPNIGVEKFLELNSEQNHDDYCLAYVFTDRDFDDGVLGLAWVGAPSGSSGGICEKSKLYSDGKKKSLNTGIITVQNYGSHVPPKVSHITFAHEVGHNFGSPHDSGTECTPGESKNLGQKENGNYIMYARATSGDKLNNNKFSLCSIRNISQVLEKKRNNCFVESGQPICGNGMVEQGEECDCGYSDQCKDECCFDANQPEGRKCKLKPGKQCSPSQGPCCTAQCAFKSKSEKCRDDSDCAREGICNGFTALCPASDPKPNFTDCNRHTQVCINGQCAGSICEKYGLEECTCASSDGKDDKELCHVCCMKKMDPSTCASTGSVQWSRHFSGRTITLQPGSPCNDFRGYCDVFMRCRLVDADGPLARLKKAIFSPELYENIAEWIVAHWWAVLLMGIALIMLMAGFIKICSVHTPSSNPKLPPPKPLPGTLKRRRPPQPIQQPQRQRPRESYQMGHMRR
# Active calls of the source: *; . = not tested or not shown; ! = not confirmed by another sample. Most compounds without a hit are left out; they make up all but 4.7% or so of the library.
SMILES,MPTP block,NR3A LBD binder,SKN-1 block,ADAM17 inh,MT1-MMP act inh,ADAM10 inh
Clc1ccc(SCNc2ccccc2Cl)cc1,-1.1,10.3*,2.3,-1.6,-1.4,-1.8
O=C(NNC(=O)c1cc2cc(OC(F)(F)F)ccc2[nH]1)c1ccc(Cl)cc1,2.2,14.4*,6.0,0.4,2.6,7.3
O=C(Nc1ccc(OC(F)(F)F)cc1)C1=NCCN1,-0.4,0.8,13.0,-4.2,8.2,-9.1
CCOc1cccc(OCCOCCNC(C)(C)C)c1,-1.2,15.9*,3.5,-3.2,0.7,-7.4
CC(C)NC(=O)Nc1ccc2c(c1)CC(=O)N([C@@H](C)CO)C[C@H](C)[C@@H](CN(C)C(=O)NC1CCCCC1)O2,0.8,6.0,15.4,-4.8,5.3,-10.1
CCC(C)NC(=O)CSc1nnc(-c2ccc(OC)c(OC)c2)c(-c2ccc(OC)c(OC)c2)n1 (stereo not drawn),1.1,1.1,2.4,-0.8,-3.2,1.8
Cc1cc(C)cc(C(=O)NC2CC(C)(C)NC(C)(C)C2)c1,-0.1,-1.8,4.4,-5.2,2.8,9.8
Cc1onc(-c2c(Cl)cccc2Cl)c1C(=O)NC(=S)Nc1sc2c(c1C(N)=O)CCC(C)C2 (stereo not drawn),2.8,30.4*,2.3,2.2,.,-4.0
CCOC(=O)/C(=C\c1cn(C)c2ccccc12)[N+](=O)[O-],-0.1,33.6*,-1.6,2.8,-4.1,3.4
O=C(/C=C/c1ccccc1)Nn1cnnc1,1.4,4.1,35.2*,-2.2,1.1,-10.8
O=C(Nc1nc(-c2cccs2)cs1)c1ccc(Cl)s1,4.5,28.3*,29.9,-1.0,-22.7,-9.2
Cc1cc(C(=O)CN2C(=O)NC3(CCCc4sccc43)C2=O)c(C)n1-c1ccccc1 (stereo not drawn),0.8,14.8*,4.5,3.1,2.2,7.8
C=C(C)CNC(=S)N=Nc1c(O)[nH]c2ccc([N+](=O)[O-])cc12,6.0,25.0*,8.9,0.6,9.4,16.1
CCC(NC(=O)c1ccccc1Br)c1ccccc1 (stereo not drawn),-1.2,-1.6,-13.9,-6.1,4.2,-8.6
Cn1c(=O)c2c(nc(CN3CCc4ccccc4C3)n2Cc2ccccc2F)n(C)c1=O,0.7,-0.4,-9.4,-0.7,-2.3,-4.9
Cc1cc2ccccc2c(=O)n1CC(=O)NCC1COc2ccccc2O1 (stereo not drawn),-3.6,-0.1,-23.5,-6.4,-5.5,-28.3
Cc1c(C(=O)N/N=C/c2ccc(O)c(Br)c2)sc(N)c1C#N,2.1,14.0*,-5.7,-3.8,-53.3,-14.2
Cc1nc(Nc2nc(CSc3nc4ccccc4[nH]3)cc(=O)[nH]2)nc2ccccc12,2.7,-14.8,13.8,3.5,11.6,0.2
O=C(CN1CCOCC1)Nc1ccc(-c2nc3ccccc3[nH]2)cc1,0.1,-6.8,6.8,-9.9,10.7,-19.4
Cc1ccc(NC(=O)COC(=O)CN2C(=O)C3CCCCC3C2=O)cc1S(=O)(=O)N1CCOCC1 (stereo not drawn),-0.2,-0.4,4.1,0.1,-4.9,-7.5
CCC(C(=O)NC1CCCC1)n1c(-c2ccccn2)nc2ccccc21 (stereo not drawn),1.1,.,-8.1,-2.2,-5.4,-8.9
O=C(NCC(c1cccnc1)N1CCN(c2ccccc2F)CC1)OCc1ccccc1 (stereo not drawn),-2.4,11.7*,8.4,4.4,-6.5,7.1
O=C(/C=C/Nc1ccc(F)cc1F)c1cccs1,1.3,9.3,59.9*,3.0,-6.2,8.4
C[C@@]12CCC=C[C@H]1[C@H](c1ccoc1)N(Cc1ccccc1)C2=O,0.2,11.5*,-25.4,-0.7,-0.3,1.8
CC1CN(S(=O)(=O)c2csc(C(=O)Nc3ccccc3)c2)CC(C)O1 (stereo not drawn),0.0,15.5*,7.4,-1.6,-5.1,-3.8
SMILES,MPTP block,NR3A LBD binder,SKN-1 block,ADAM17 inh,MT1-MMP act inh,ADAM10 inh
COCCCN=Cc1c(C)[nH]n(-c2ccc(Br)c(C)c2)c1=O,1.4,66.1*,11.8,2.5,6.6,1.0
Cc1ccc(-c2nc3cc(NC(=O)C(C)C)ccc3o2)cc1,-2.7,-28.8,-9.0,-52.4,11.5,-172.3
COc1cc(OC)cc(C(=O)NCC(=O)N2CCN(c3ccc(O)cc3)CC2)c1,0.5,-0.3,10.1,-1.6,2.6,-4.6
CCn1c2ccccc2c2cc(NS(=O)(=O)c3ccc(C)cc3)ccc21,3.2,2.5,16.0,0.2,-4.4,11.9
Cc1c(CNC2CCCC(C)C2C)c(C(=O)O)c(C)n1Cc1ccccc1 (stereo not drawn),-0.1,3.4,5.1,0.7,-0.8,1.0
Cc1ccc(S(=O)(=O)/N=C2\C=C(NS(=O)(=O)c3ccccc3)C(=O)c3ccccc32)cc1,36.0,-12.2,9.1,0.6,13.4,2.4
Nc1nonc1N/N=C\c1ccccc1,6.0,17.5*,13.2,-1.8,1.1,-2.0
O=C(c1ccc(Cl)cc1)C1CCN(C(=O)c2ccccc2F)CC1,-0.8,-0.5,2.9,-4.8,1.3,-0.5
COc1ccc(-c2c(C#Cc3ccsc3)c3cc(-c4ccc5cc[nH]c5c4)ccc3n2C)cc1,-0.1,11.8*,-2.1,0.2,-1.0,-28.9
COc1cccc(-n2nc3c(=O)n(Cc4ccccc4Cl)nc(C)c3c2C)c1,0.4,4.1,9.4,1.1,4.1,-3.3
C[C@@H]1CN([C@@H](C)CO)C(=O)c2cc(Br)cnc2O[C@@H]1CN(C)Cc1ccccn1,.,.,.,-4.4,.,-5.5
Fc1cc2[nH]c(=S)[nH]c2cc1Cl,3.8,32.3*,0.6,-2.0,3.9,-4.1
O=C(NC(=S)NCCSc1ccccc1)c1cccnc1,-1.9,-2.9,9.3,-1.0,4.4,1.8
O=C(NNC(=O)C1CC1)Nc1ccc(Cl)cc1,5.2,3.9,9.6,1.8,4.3,-0.1
COc1ccc(-c2cc(C(=O)Nc3c(C)nn(Cc4ccccc4)c3C)no2)cc1,-0.3,-3.3,36.2*,-5.8,9.8,-8.7
Nc1ccc2c(Cl)cc(Cl)cc2c1,0.7,.,63.0*,-2.1,-2.8,-7.8
COc1ccc(OC)c(S(=O)(=O)N2CCC(C(=O)NCc3cccnc3)CC2)c1,0.6,-1.7,-3.4,0.8,0.7,-5.8
S=C1NCCOCCOCCOCCNC(=S)N2CCOCCOCCN1CCOCCOCC2,-0.3,-2.3,-5.4,-2.8,-3.3,-4.7
CC1(C)CC2CC(C)(CN2CC(O)COc2ccccc2)C1 (stereo not drawn),-2.1,-0.6,-15.3,1.6,0.0,5.8
COc1ccc(Cl)cc1C(=O)NNC(=O)c1[nH]c(C)c(C(C)=O)c1C,0.3,15.4*,9.5,-27.1,3.3,-92.1
O=C(Nc1ccc2c(c1)OCCO2)Nc1ccc2c(c1)OCO2,2.3,-37.9,2.3,-0.7,-3.2,-2.3
CCOc1ccccc1C(=O)Nc1ccsc1C(=O)OC,1.8,14.3*,4.7,0.7,-9.8,5.5
COCCNC(=O)COc1ncnc2ccc(Br)cc12,4.7,12.5*,-10.1,-2.6,2.0,6.1
CCCCS(=O)(=O)Nc1ccc2ncn(C)c(=O)c2c1,-1.7,10.5*,-0.1,-46.7,16.6,-173.0
